Results on eight compounds are retold here after ChEMBL document CHEMBL4261510, “Synthesis of novel inhibitors of α-amylase based on the thiazolidine-4-one skeleton containing a pyrazole moiety and their configurational studies” (Medchemcomm, 2017).

Experiment [1] addresses Alpha amylase (Homo sapiens) (UniProt P0DUB6). The experiment is described as follows: Inhibition of human alpha-amylase at 50 ug/ml using starch as substrate preincubated for 30 mins by 3,5-dinitrosalicylic acid color reagent based assay relative to control. An outline of the steps:
(§1)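 Test samples were prepared as a DMSO stock of 10 mg/10 mL and assayed at 50, 100 and 200 μg mL–1. Enzyme was at 1 unit per mL in 20 mM sodium phosphate, pH 6.9. Sample and enzyme were incubated 30 min at 25 °C. DNSA colour reagent was added, then heated 15 min at 85 °C and read at 595 nm. Soluble potato starch (0.5–1% w/v) was the substrate. Inhibition % was taken against a DMSO control, with blanks correcting background.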

Experiment [2] shares this target. The experiment is described as follows: Inhibition of human alpha-amylase at 100 ug/ml using starch as substrate preincubated for 30 mins by 3,5-dinitrosalicylic acid color reagent based assay relative to control. An outline of the steps: as §1
Experiment [3] has the same target. The experiment is described as follows: Inhibition of human alpha-amylase at 200 ug/ml using starch as substrate preincubated for 30 mins by 3,5-dinitrosalicylic acid color reagent based assay relative to control. An outline of the steps: as §1

The structures appear in SMILES notation.

Alpha amylase (Homo sapiens), sequence (P0DUB6 whole entry, looked up): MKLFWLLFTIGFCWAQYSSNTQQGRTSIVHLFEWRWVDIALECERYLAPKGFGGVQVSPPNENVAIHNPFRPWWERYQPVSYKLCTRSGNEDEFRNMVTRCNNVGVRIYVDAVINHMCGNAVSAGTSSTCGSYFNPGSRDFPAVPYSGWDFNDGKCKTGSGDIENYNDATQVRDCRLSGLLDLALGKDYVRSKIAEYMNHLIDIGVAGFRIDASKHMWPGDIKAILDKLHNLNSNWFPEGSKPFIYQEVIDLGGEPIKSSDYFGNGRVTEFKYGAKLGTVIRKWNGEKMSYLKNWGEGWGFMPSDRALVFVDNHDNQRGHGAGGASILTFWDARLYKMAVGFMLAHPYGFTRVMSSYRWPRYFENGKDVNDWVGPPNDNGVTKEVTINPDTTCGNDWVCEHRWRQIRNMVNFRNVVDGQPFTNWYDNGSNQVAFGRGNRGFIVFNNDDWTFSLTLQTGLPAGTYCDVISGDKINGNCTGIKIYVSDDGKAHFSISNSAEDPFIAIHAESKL

As for `Cc1ccc(/N=C2/NC(=O)/C(=C/c3cn(-c4ccccc4)nc3-c3ccc(Cl)cc3)S2)cc1`, the inhibition (as a rule, the drop in the measured response relative to a control, in per cent) in experiment [1] stood at 50.9%; in experiment [2] it was 81.1%; in experiment [3] it was 75%.

Turning to `Cc1ccc(/N=C2/NC(=O)/C(=C/c3cn(-c4ccccc4)nc3-c3ccc(C)cc3)S2)cc1`, the inhibition amounted to 79.2% in experiment [1], 83.7% in experiment [2] and 84% in experiment [3].

`Cc1ccc(/N=C2/NC(=O)/C(=C/c3cn(-c4ccccc4)nc3-c3ccc(F)cc3)S2)cc1`: the inhibition is 77.1% in experiment [1], 81.6% in experiment [2] and 78% in experiment [3].

As for `Cc1ccc(/N=C2/NC(=O)/C(=C/c3cn(-c4ccccc4)nc3-c3ccc(Br)cc3)S2)cc1`, the inhibition in experiment [1] came to 52.1%; in experiment [2], 72.9%; in experiment [3], 97.4%.

With `C[C@H]1O[C@H](O[C@H]2[C@H](O)[C@@H](O)[C@@H](O[C@H]3[C@H](O)[C@@H](O)C(O)O[C@@H]3CO)O[C@@H]2CO)[C@H](O)[C@@H](O)[C@@H]1N[C@H]1C=C(CO)[C@@H](O)[C@H](O)[C@H]1O` (some centres undefined), the inhibition in experiment [1] amounted to 48.6%; in experiment [2], 53.8%; in experiment [3] it was 63.7%.

Consider `Cc1ccc(/N=C2/NC(=O)/C(=C/c3cn(-c4ccccc4)nc3-c3ccccc3)S2)cc1`, for which the inhibition in experiment [1] is 48.1%; in experiment [2] it was 81.6%; in experiment [3], 84.3%.

Consider `Cc1ccc(/N=C2/NC(=O)/C(=C/c3cn(-c4ccccc4)nc3-c3ccc([N+](=O)[O-])cc3)S2)cc1`, for which the inhibition in experiment [1] worked out at 65.1%; in experiment [2] it was 88.2%; in experiment [3], 58%.

Turning to `COc1ccc(-c2nn(-c3ccccc3)cc2/C=C2\S/C(=N\c3ccc(C)cc3)NC2=O)cc1`, the inhibition in experiment [1] is 75.9%; in experiment [2], 90%; in experiment [3] it was 92.2%.
